According to ChEMBL document CHEMBL1126849, “Synthesis of A-ring fluorinated derivatives of (17 alpha,20E/Z)-[125I]iodovinylestradiols: effect on receptor binding and receptor-mediated target tissue uptake” (J Med Chem, 1993):

Key:
Rattus norvegicus [1] = test: Biodistribution in blood of immature femalee rat after 1 hr administration of 3 micro Ci (111 kBq) in the presence of (+E2); assay type: ADME, organism-based; conditions: in vivo
Method in brief: (§1)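 Immature female Long Evans rats (21–24 days, 45–70 g), unanesthetized in retention cages, given 3 µCi (111 kBq) 125I-labeled steroid i.v. via lateral tail vein. Vehicle was ethanol diluted in saline containing 1% Tween-80, giving 9% ethanol final. The blocking group received 60 µg unlabeled estradiol co-injected. Rats were killed under ether by axillary bleeding, and tissues were KCl-washed and gamma-counted. Data are %ID/g, mean ± SE, n=3–5.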

Rattus norvegicus [2] = test: Biodistribution in liver of Iimmature female rat after 3 hour administration of 3 micro Ci (111 kBq) in the absence of 60 microg estradiol; assay type: ADME, organism-based; conditions: in vivo; method in brief: as §1

| ID/g (Rattus norvegicus [1]) | ID/g (Rattus norvegicus [2]) | Structure (SMILES) |
| --- | --- | --- |
| 0.81% | – | CO[C@H]1C[C@@]2(C)[C@@H](CC[C@@]2(O)/C=C\I)[C@@H]2CCc3c(ccc(O)c3F)[C@H]21 |
| – | 2.87% | C[C@]12CC[C@@H]3c4cc(F)c(O)cc4CC[C@H]3[C@@H]1CC[C@@]2(O)/C=C/I |
